Only some compounds are listed: those with a hit (about 1.9% of all), similar ones and a draw of the others.
Runt-CBFb FRET: inhibitors of human RUNX1 Runt domain binding to CBFb | Q01196+Q13951 | Cerulean-Runt/Venus-CBFb FRET ratio 530/480, 1 h | inhibition, % at 20 µM | 0.46% of 220,000 active | AID 1496;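 active = inhibition over about 50% at 20 µM in the single-dose screen, limit read from the data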
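System: Cerulean-labeled Runt domain protein | Quantity: 100 nM of each labeled protein | Schedule: 1 h compound exposure, room temperature | Detection: Fluorescence energy transfer, 422 nm excitation, 530/480 nm emission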
Runt-SMMHC FRET: inhibitors of human RUNX1 Runt domain binding to CBFb-SMMHC; Cerulean-Runt/Venus-CBFb-SMMHC FRET ratio 530/480, 1 h; inhibition, % at 20 µM; 0.74% of 220,000 active;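 active = mean inhibition across duplicate retests at 20 µM reaching about 50%, limit read from the data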;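 also: inhibitors lower the FRET ratio by blocking Runt binding to CBFb-SMMHC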
Hck-Nef inh: blocks Nef-activated human Hck kinase. P08631. Recombinant Hck-YEEI plus Nef, Z-Lyte FRET kinase assay. inhibition, % at 20 µM. 0.68% of 220,000 active. AID 463187;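 active = Hck-Nef kinase inhibition above about 50%, limit read from the data; inactive = inhibition below that limit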
Target sequence (P08631 whole entry, looked up): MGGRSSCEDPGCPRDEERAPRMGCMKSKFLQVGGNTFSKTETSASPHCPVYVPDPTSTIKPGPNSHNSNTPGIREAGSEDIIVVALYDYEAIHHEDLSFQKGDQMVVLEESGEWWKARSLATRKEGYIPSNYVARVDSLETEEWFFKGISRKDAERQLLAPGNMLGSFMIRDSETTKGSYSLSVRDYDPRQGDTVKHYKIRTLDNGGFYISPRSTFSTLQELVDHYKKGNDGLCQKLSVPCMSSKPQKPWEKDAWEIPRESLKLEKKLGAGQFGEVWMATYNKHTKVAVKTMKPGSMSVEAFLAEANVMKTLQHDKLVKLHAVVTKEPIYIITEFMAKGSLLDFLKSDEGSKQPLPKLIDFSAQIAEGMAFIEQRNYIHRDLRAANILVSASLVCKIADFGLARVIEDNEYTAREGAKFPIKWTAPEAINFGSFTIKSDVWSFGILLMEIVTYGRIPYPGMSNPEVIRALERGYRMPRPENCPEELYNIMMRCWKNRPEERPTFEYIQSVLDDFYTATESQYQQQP
TbHK1 inh: blocks Trypanosoma brucei hexokinase 1 activity; recombinant TbHK1, G6PDH-coupled NADH A340; inhibition, % at 10 µM; 0.11% of 220,000 active; AID 1430;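 active = inhibition of 50% or more in the single-dose primary screen; inactive = inhibition below 50%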
RanGTP-Imp inh: disruptors of Ran-importin-beta complex formation – biochemical, FRET, CFP-Ran, YFP-importin-beta, homogeneous, primary screen. inhibition, % (test concentration not listed). 1.1% of 300,000 active. cell-free CFP-Ran/YFP-importin-beta FRET ratio. AID 2216;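 active = more than half of the replicate wells show a fall in the fluorescence ratio signal beyond about 16%, limit read from the data, passing the limit was not always enough; inconclusive = exactly half of the replicate wells pass the set limit; inactive = fewer than half of replicates pass the limit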
YIC counter: counter-screen for RanGTP-importin-beta inhibitors: YIC FRET probe; AID 435026; Purified YIC probe, intramolecular FRET ratio YFP/CFP; IC50, µM; 40% of 1,000 active; shares compounds with RanGTP-Imp inh;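 active = fitted half-maximal inhibitory concentration no more than tenfold above the top dose tested; inconclusive = flat fit with 30 to 70% activity, or poor fit; inactive = half-maximal concentration beyond tenfold above the top dose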
Hck Nef conf: confirmation of Hck-Nef kinase inhibitors. shares compounds with Hck-Nef inh. 28% of 1,300 active. Recombinant Hck-YEEI:Nef, Z-Lyte FRET kinase assay. calls only at 10 µM;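 active = average inhibition of at least 50%, with Z-scores no higher than 3 in both the phospho-tyrosine peptide and fluorescence counterscreens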
Of the large screens only hits and unclear results are named; the others gave an inactive call (follow-up assays come after a bar, where shown).

O=C(CSc1ncnc2c1oc1ccccc12)Nc1cccc(C(F)(F)F)c1	none
Cc1cnc(CN(C)C(=O)c2ccc3oc(Cc4ccc(Cl)cc4)nc3c2)[nH]1	none (no result: Runt-CBFb FRET, Runt-SMMHC FRET, Hck-Nef inh, TbHK1 inh)
CCOC(=O)CSc1nnc(CSc2nc3sc4c(c3c(=O)[nH]2)CCCC4)n1-c1ccccc1	RanGTP-Imp inh 32 | YIC counter inactive
Cc1nnc(SCC(=O)Nc2cc(Cl)ccc2Cl)n1CC1CCCO1 (stereo not drawn)	none (no result: Runt-CBFb FRET, Runt-SMMHC FRET, Hck-Nef inh, TbHK1 inh)
Cc1cccc(NC(=O)c2ccc(C)c(S(=O)(=O)N3CCCCC3)c2)n1	none (no result: Runt-CBFb FRET, Runt-SMMHC FRET, Hck-Nef inh, TbHK1 inh)
COc1ccc(/C=N/NC(=O)CCN2CCN(c3ccccc3)CC2)c(OC)c1OC	none
CCOc1ccc(C2C(C(=O)OC)=CN(CCOC)C=C2C(=O)OC)cc1	Runt-CBFb FRET 102, Runt-SMMHC FRET 107, Hck-Nef inh 58, RanGTP-Imp inh 21 | YIC counter 15
N#CCCn1c(SCC(=O)NCC2CCCO2)nc2ccccc21 (stereo not drawn)	none
C=CCn1c(SCC(=O)NC2CC2)nnc1-c1ccccn1	none (no result: Runt-CBFb FRET, Runt-SMMHC FRET, Hck-Nef inh, TbHK1 inh)
NC(=O)CC(NC(=O)Cc1ccc(Br)cc1)c1ccc(NCCc2ccc(Cl)cc2)c([N+](=O)[O-])c1 (stereo not drawn)	none
CCCCc1cc(=O)oc2c(CN3CCCC3)c(O)c(Cl)cc12	Runt-CBFb FRET 96, Runt-SMMHC FRET 135, Hck-Nef inh 153, RanGTP-Imp inh 26 | YIC counter 28
Cc1nn(-c2ccccc2)c2sc(C(=O)NC3CCCCC3)cc12	RanGTP-Imp inh 28 | YIC counter inactive
COc1ccc(CCNc2c3ccccc3nc3ccccc23)cc1OC	Runt-CBFb FRET 110, Runt-SMMHC FRET 134, Hck-Nef inh 56, RanGTP-Imp inh 43 | YIC counter 14 | Hck Nef conf inactive
CSc1cccc(NC(=O)C2CCCN(S(=O)(=O)c3cccs3)C2)c1 (stereo not drawn)	none (no result: Runt-CBFb FRET, Runt-SMMHC FRET, Hck-Nef inh, TbHK1 inh)
COC(=O)Cc1c(C)c2cc(Cl)c(OC(=O)c3ccco3)cc2oc1=O	Runt-CBFb FRET 98, Runt-SMMHC FRET 141, Hck-Nef inh 102, RanGTP-Imp inh 47 | YIC counter 21
COC(=O)C1=CN(Cc2cccs2)C=C(C(=O)OC)C1c1ccc(OC)cc1OC	Runt-CBFb FRET 105, Runt-SMMHC FRET 91, Hck-Nef inh 68, RanGTP-Imp inh 40 | YIC counter 7
CCS(=O)(=O)c1ccc(O)c(NC(=O)Nc2ccc(C(C)(C)C)cc2)c1	none
CCCCNC(=O)c1cn(CC)c2ccc(S(=O)(=O)N3CCCCCC3)cc2c1=O	none (no result: Runt-CBFb FRET, Runt-SMMHC FRET, Hck-Nef inh, TbHK1 inh)
COc1ccc(NC(=O)N2CCCCCC2)cc1	RanGTP-Imp inh 21 | YIC counter inactive
Cc1cc(C)c2c(c1)/C(=c1/sc3n(c1=O)CN(c1ccccc1)CN=3)C(=O)N2	Hck-Nef inh 54, RanGTP-Imp inh 54 | YIC counter inactive | Hck Nef conf inactive
COC(=O)c1ccc2c(=O)n(CCN3CCOCC3)c(SCC(=O)C(C)(C)C)nc2c1	RanGTP-Imp inh 19 | YIC counter inactive
O=C(O)c1cc(-c2ccco2)nn1-c1ccc(Cl)cc1	none
Cc1cccn2c(=O)c3cc(C(=O)NCC(C)C)sc3nc12	none (no result: Runt-CBFb FRET, Runt-SMMHC FRET, Hck-Nef inh, TbHK1 inh)
NS(=O)(=O)c1ccc(CCNC(=O)C(=O)c2c[nH]c3ccccc23)cc1	RanGTP-Imp inh 17 | YIC counter inactive
Cc1ccc(-n2nc(-c3ccco3)cc2C(=O)O)c(C)c1	Hck-Nef inh 55 | Hck Nef conf inactive
O=c1c2ccccc2n(CC(O)CN2CCCCC2)c2ccccc12 (stereo not drawn)	Runt-CBFb FRET 61, Runt-SMMHC FRET 81, Hck-Nef inh 154, RanGTP-Imp inh 96
N#CC1=C(N)N2C(=C(C#N)C1c1ccccc1)Sc1ccccc12 (stereo not drawn)	RanGTP-Imp inh inconclusive
CSc1nc(N2CCN(Cc3ccc4c(c3)OCO4)CC2)c2ccccc2n1	none (no result: Runt-CBFb FRET, Runt-SMMHC FRET, Hck-Nef inh, TbHK1 inh)
COc1cc(C(=O)NCCCNc2nc3cc(C)cc(C)c3cc2C#N)cc(OC)c1OC	Runt-SMMHC FRET 73, RanGTP-Imp inh 21 (no result: Runt-CBFb FRET) | YIC counter 28
COC(=O)C1=CN(CC2CCCO2)C=C(C(=O)OC)C1c1cccc(O)c1 (stereo not drawn)	Runt-CBFb FRET 76, Runt-SMMHC FRET 87, Hck-Nef inh 71, RanGTP-Imp inh 28 | YIC counter 20

Compound activity deposited in PubChem by several laboratories.
